According to ChEMBL document CHEMBL1148715, “Liver-targeted prodrugs of 2'-C-methyladenosine for therapy of hepatitis C virus infection” (J Med Chem, 2007):
≈ marks a conversion by molar mass, not a printed value.

Legend:
Liver = assay: Drug level in Sprague-Dawley rat liver at 50 mg/kg, po after 3 hrs; type: ADME, organism-based; set-up: dose 50 mg/kg, route oral; details: in vivo
Method in brief: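 Sprague–Dawley rats dosed by oral gavage in PEG-400. Liver (~1 g) taken at 3 h, snap-frozen, then homogenized in 3 volumes ice-cold 70% methanol with 20 mM EDTA/EGTA. Clarified supernatant dried and reconstituted. NTP measured by ion-pair LC-MS/MS ([…]/78.8) against a 0.01–30 μM 2'-C-methyl-ATP calibration curve; reported as nmol/g liver.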

Hepatocyte = assay: Activation of prodrug to corresponding nucleoside triphosphate in Sprague-Dawley rat hepatocytes at 25 uM after 2 hrs; type: cell-based
Method in brief: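 Freshly isolated hepatocytes from fed Sprague–Dawley rats (250–300 g), >85% trypan blue viable, 20 mg/mL wet weight. Incubated 2 h at 37 °C in Krebs–bicarbonate buffer with 20 mM glucose and 1 mg/mL BSA; compound added from DMSO stock. Extract reconstituted in water; 2'-C-methyl-ATP measured by LC-MS/MS against an authentic triphosphate standard.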

[1] = Solubility in citrate buffer at pH 5.1; type: physicochemical
[2] = Oral bioavailability in Sprague-Dawley rat; type: ADME, organism-based; details: in vivo
Method in brief: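 Rats given the prodrug iv (10 mg/kg) and orally (50 mg/kg, PEG-400; fasted, food returned a few hours after dosing). Liver NTP followed over time by LC-MS/MS. Bioavailability taken as the ratio of liver NTP AUC, oral versus iv.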

[3] = Chemical stability at pH 7.0; type: physicochemical; details: buffer
Method in brief: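 Half-life measured in pH 7 buffer at 25 °C.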

[4] = Aqueous solubility of the compound; type: physicochemical

Structure (SMILES)	Activity (Liver) [nmol/g]	Activity (Hepatocyte) [nmol/g]	also measured
CCCCCOC(=O)Nc1ncnc2c1ncn2[C@@H]1O[C@H](COP2(=O)OCCC(c3cccc(Cl)c3)O2)[C@@H](O)[C@@]1(C)O (some centres not stated)	1.6	73	
C[C@@]1(O)[C@H](O)[C@@H](COP2(=O)OCC[C@@H](c3cccc(Cl)c3)O2)O[C@H]1n1cnc2c(N)ncnc21 (some centres not stated)	2.9	389	
C[C@@]1(O)[C@H](O)[C@@H](COP2(=O)OCCC(c3cncc(Br)c3)O2)O[C@H]1n1cnc2c(N)ncnc21 (some centres not stated)		194	
C[C@@]1(O)[C@H](O)[C@@H](COP2(=O)OCCC(c3cccc(F)c3)O2)O[C@H]1n1cnc2c(N)ncnc21 (some centres not stated)	4.1	328	
C[C@@]1(O)[C@H](O)[C@@H](COP2(=O)OCCC(c3ccc(Cl)c(F)c3)O2)O[C@H]1n1cnc2c(N)ncnc21 (some centres not stated)		328	
Cc1cncc(C2CCOP(=O)(OC[C@H]3O[C@@H](n4cnc5c(N)ncnc54)[C@](C)(O)[C@@H]3O)O2)c1 (some centres not stated)		73	
C[C@@]12OC(=O)O[C@@H]1[C@@H](COP1(=O)OCC[C@@H](c3cccc(Cl)c3)O1)O[C@H]2n1cnc2c(N)ncnc21 (some centres not stated)	29.2	296	
C[C@@]1(O)[C@H](O)[C@@H](COP2(=O)OCCC(c3cccc(C#N)c3)O2)O[C@H]1n1cnc2c(N)ncnc21 (some centres not stated)		137	
C[C@@]1(O)[C@H](O)[C@@H](COP2(=O)OCCC(c3ccc(C#N)cc3)O2)O[C@H]1n1cnc2c(N)ncnc21 (some centres not stated)		41	
C[C@@]12OC(=O)O[C@@H]1[C@@H](COP1(=O)OCCC(c3cccc(F)c3)O1)O[C@H]2n1cnc2c(N)ncnc21 (some centres not stated)	22.9	313	
C[C@@]1(O)[C@H](O)[C@@H](COP2(=O)OCCC(c3ccc(Cl)c(Cl)c3)O2)O[C@H]1n1cnc2c(N)ncnc21 (some centres not stated)	2	396	
C[C@@]1(O)[C@H](O)[C@@H](COP2(=O)OCCC(c3cc(Cl)cc(Cl)c3)O2)O[C@H]1n1cnc2c(N)ncnc21 (some centres not stated)	2.4	585	
C[C@@]12OC(=O)O[C@@H]1[C@@H](COP1(=O)OCCC(c3cc(F)cc(F)c3)O1)O[C@H]2n1cnc2c(N)ncnc21 (some centres not stated)	11.2	113	
C[C@@]1(O)[C@H](O)[C@@H](COP2(=O)OCCC(c3cccc(F)c3F)O2)O[C@H]1n1cnc2c(N)ncnc21 (some centres not stated)	8.2	323	
C[C@@]1(O)[C@H](O)[C@@H](COP2(=O)OCCC(c3cccnc3)O2)O[C@H]1n1cnc2c(N)ncnc21 (some centres not stated)		73	
COc1cc(C2CCOP(=O)(OC[C@H]3O[C@@H](n4cnc5c(N)ncnc54)[C@](C)(O)[C@@H]3O)O2)ccn1 (some centres not stated)		93	
C[C@@]12OC(=O)O[C@@H]1[C@@H](COP1(=O)OCCC(c3ccc(Cl)c(Cl)c3)O1)O[C@H]2n1cnc2c(N)ncnc21 (some centres not stated)	11.8	97	
C[C@@]12OC(=O)O[C@@H]1[C@@H](COP1(=O)OCCC(c3cc(Cl)cc(Cl)c3)O1)O[C@H]2n1cnc2c(N)ncnc21 (some centres not stated)	5	49	
CC(C)[C@H](N)C(=O)O[C@@H]1[C@@H](COP2(=O)OCCC(c3cccc(Cl)c3)O2)O[C@@H](n2cnc3c(N)ncnc32)[C@]1(C)O (some centres not stated)	3.1	117	
C[C@@]12OC(=O)O[C@@H]1[C@@H](COP1(=O)OCC[C@@H](c3ccncc3)O1)O[C@H]2n1cnc2c(N)ncnc21 (some centres not stated)	28.3	185	solubility [1]: 450 µg/mL (≈ 892 µM); bioavailability [2]: 39%; half-life [3]: 780 min; solubility [4]: 450 µg/mL (≈ 892 µM)
C[C@@]1(O)[C@H](O)[C@@H](COP2(=O)OCCC(c3cc(F)ccc3F)O2)O[C@H]1n1cnc2c(N)ncnc21 (some centres not stated)		139	
C[C@@]1(O)[C@H](O)[C@@H](COP2(=O)OCCC(c3ccccc3Br)O2)O[C@H]1n1cnc2c(N)ncnc21 (some centres not stated)		122	
C[C@@]1(O)[C@H](O)[C@@H](COP2(=O)OCCC(c3cc(F)cc(F)c3)O2)O[C@H]1n1cnc2c(N)ncnc21 (some centres not stated)	4.1	250	
C[C@@]1(O)[C@H](O)[C@@H](COP2(=O)OCCC(c3ccccn3)O2)O[C@H]1n1cnc2c(N)ncnc21 (some centres not stated)		93	
C[C@@]1(O)[C@H](O)[C@@H](COP2(=O)OCCC(c3cc(F)ccc3Br)O2)O[C@H]1n1cnc2c(N)ncnc21 (some centres not stated)		72	
C[C@@]1(O)[C@H](O)[C@@H](COP2(=O)OCCC(c3cccc(Br)c3)O2)O[C@H]1n1cnc2c(N)ncnc21 (some centres not stated)		99	
C[C@@]1(O)[C@H](O)[C@@H](CO)O[C@H]1n1cnc2c(N)ncnc21		209	
C[C@@]1(O)[C@H](O)[C@@H](COP2(=O)OCC[C@@H](c3ccncc3)O2)O[C@H]1n1cnc2c(N)ncnc21 (single isomer, unassigned)	3.6	47	
